Data taken from ChEMBL document CHEMBL1145010, “Stereoselective synthesis of beta-lactams with polyaromatic imines: entry to new and novel anticancer agents” (2003).

Tests used:
HT-29 = assay: In Vitro cytotoxicity against human cancer cell line, HT-29; type: functional
How it was run: (§1)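 MTT cytotoxicity assay across a panel of nine human cancer cell lines, run in the institutional Pharmacology and Analytic Core Laboratory by a previously described protocol. Cisplatin and a diamide were included as reference controls. Activity above 20 μM/mL was regarded as not significant.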

[1] = (§2) In Vitro cytotoxicity against human cancer cell line, MDA-213; type: functional, Cancer cell lines; how it was run: as §1
PC-3 = assay: In Vitro cytotoxicity against human cancer cell line, PC-3; type: functional; how it was run: as §1
OVCAR = assay: In Vitro cytotoxicity against human cancer cell line, OVCAR; type: functional; how it was run: as §1
MCF7 = assay: In Vitro cytotoxicity against human cancer cell line, MCF-7; type: functional; how it was run: as §1
[2] = (§3) In Vitro cytotoxicity against human cancer cell line, BRO; type: functional, Cancer cell lines; how it was run: as §1
HL-60 = assay: In Vitro cytotoxicity against human cancer cell line, HL-60; type: functional; how it was run: as §1
[3] = (§4) In Vitro cytotoxicity against human cancer cell line, SKOV; type: functional, Cancer cell lines; how it was run: as §1
K562 = assay: In Vitro cytotoxicity against human cancer cell line, K-562; type: functional; how it was run: as §1
Cancer cell lines [4] = assay: as §2; type: functional; how it was run: as §1
Cancer cell lines [5] = assay: as §3; type: functional; how it was run: as §1
Cancer cell lines [6] = assay: as §4; type: functional; how it was run: as §1

Molecule	Cytotoxicity (HT-29)	Cytotoxicity [1]	Cytotoxicity (PC-3)	Cytotoxicity (OVCAR)	Cytotoxicity (MCF7)	Cytotoxicity [2]	Cytotoxicity (HL-60)	Cytotoxicity [3]	Cytotoxicity (K562)	Cytotoxicity (Cancer cell lines [4])	Cytotoxicity (Cancer cell lines [5])	Cytotoxicity (Cancer cell lines [6])
CN1CCN(C(=O)CCC(=O)Nc2cc3c4ccccc4ccc3c3ccccc23)CC1	16.7 µM	12.23 µM	27.29 µM	18.11 µM	40 µM	33.64 µM	9.41 µM	11.05 µM	12.7 µM			
CC(=O)OC1C(=O)N(c2ccccc2)C1c1cc2c3ccccc3ccc2c2ccccc12 (stereo not given)	>20 µM	>20 µM	>20 µM	>20 µM	>20 µM	>20 µM	>20 µM	>20 µM	>20 µM			
CC(=O)OC1C(=O)N(c2cc3c4ccccc4ccc3c3ccccc23)[C@H]1c1ccccc1 (stereo not given in full)	5.66 µM	11.98 µM	16.32 µM	4.17 µM	9.81 µM	10.84 µM	3.64 µM	6.88 µM	4.33 µM			
CC(=O)OC1C(=O)N(c2cccc3cc4ccccc4cc23)[C@@H]1c1ccccc1 (stereo not given in full)	>20 µM	>20 µM	>20 µM	>20 µM	>20 µM	>20 µM	>20 µM	>20 µM	>20 µM			
O=C1C(Oc2ccccc2)[C@H](c2ccccc2)N1c1cc2ccccc2c2ccccc12 (stereo not given in full)	>20 µM	>20 µM	>20 µM	>20 µM	>20 µM	>20 µM	>20 µM	>20 µM	>20 µM			
CC(=O)OC1C(=O)N(c2cccc3cc4c(cc23)Cc2cc3ccccc3cc2-4)[C@H]1c1ccccc1 (stereo not given in full)	>20 µM	>20 µM	>20 µM	>20 µM	>20 µM	>20 µM	>20 µM	>20 µM	>20 µM			
O=C1c2ccccc2C(=O)N1C1C(=O)N(c2cc3c4ccccc4ccc3c3ccccc23)[C@H]1c1ccccc1 (stereo not given in full)	>20 µM	>20 µM	>20 µM	>20 µM	>20 µM	>20 µM	>20 µM	>20 µM	>20 µM			
O=C1C(Oc2ccccc2)[C@H](c2ccccc2)N1c1cc2c3ccccc3ccc2c2ccccc12 (stereo not given in full)	>20 µM	>20 µM	>20 µM	>20 µM	>20 µM	>20 µM	>20 µM	>20 µM	>20 µM			
CC(=O)OC1C(=O)N(c2ccc3ccc4cccc5ccc2c3c45)[C@H]1c1ccccc1 (stereo not given in full)	>20 µM	>20 µM	>20 µM	>20 µM	>20 µM	>20 µM	>20 µM	>20 µM	>20 µM			
CISPLATIN	17 µM		4.66 µM	3.99 µM	10.1 µM		1.66 µM		2.33 µM	12.3 µM	7.66 µM	5.99 µM
CC(=O)OC1C(=O)N(c2cc3c4ccccc4ccc3c3ccccc23)[C@H]1c1ccccn1 (stereo not given in full)	15.9 µM	14.46 µM			14.93 µM	11 µM	2.5 µM	9 µM	2.5 µM			
CC(=O)OC1C(=O)N(c2cc3ccccc3c3ccccc23)[C@H]1c1ccccc1 (stereo not given in full)	10.49 µM	12.49 µM	9.3 µM	18 µM	10.09 µM	10.48 µM	5.21 µM	18 µM	4 µM			
CC(=O)OC1C(=O)N(c2cccc3ccccc23)[C@@H]1c1ccccc1 (stereo not given in full)	>20 µM	>20 µM	>20 µM	>20 µM	>20 µM	>20 µM	>20 µM	>20 µM	>20 µM			
